Where “and” joins values, the source holds several entries; their conditions need not be identical. Identical values can stand only once. Calls of active or inactive are those of the source. The rule behind the calls is not given here.
Tests used:
[1] = organism: Rattus norvegicus; assay: Saluretic activity in the rat measured as concentration of K+ in urine; assay type: functional
In short: (§1)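 Rats deprived of food 24 h, water ad libitum, dosed 50 mg/kg by stomach tube as suspension in 2% starch, no extra water load. Groups of three in diuresis funnels; urine over first 5 h collected. Na⁺ and K⁺ by flame photometry, Cl⁻ argentometrically; expressed as mequiv/kg.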

[2] = test system: Canis familiaris; assay: Saluretic activity in the dog measured as concentration of Na+ in urinary excretion (2 animals/dose) at (dose 1.56 mg/Kg, perorally); assay type: functional, Canis lupus familiaris, Urine
In short: (§2)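 Male beagles trained to rest on a table and to accept stomach tube and catheter. Food withdrawn 24 h before, tap water ad libitum. Bladder emptied by catheter, then 20 mL/kg tap water by stomach tube. Catheterized hourly up to 8 h with 4 mL/kg water orally each time; first 2 h urine served as control. Oral dosing after second catheterization. Pooled 1–6 h urine; Na⁺/K⁺ by flame photometry, Cl⁻ argentometrically.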

[3] = test system: Canis familiaris; assay: Saluretic activity on the basis of the 1.56 mg/Kg perorally dog assay; Compound is found to be highly active.; assay type: functional, organism-based; conditions: Canis lupus familiaris; in short: as §2
[4] = test system: Canis familiaris; assay: Saluretic activity in the dog measured as concentration of Cl- in urinary excretion (2 animals/dose) at (dose 1.56 mg/Kg, perorally); assay type: functional, Canis lupus familiaris, Urine
In short: (§3)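 Male beagles trained to the procedures, food withdrawn 24 h before, tap water ad libitum. Bladder emptied by catheter, then 20 mL/kg tap water by stomach tube, plus 4 mL/kg orally at each hourly catheterization up to 8 h. The first 2 h of urine served as control. Compound given orally after the second catheterization. Urine from 1–6 h post-dose pooled; Na⁺ and K⁺ by flame photometry, Cl⁻ argentometrically, in mequiv/kg.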

[5] = organism: Rattus norvegicus; assay: Saluretic activity in the rat measured as concentration of Na+ in urine; assay type: functional; in short: as §1
[6] = organism: Rattus norvegicus; assay: Saluretic activity in the rat measured as concentration of chloride in urine; assay type: functional; in short: as §1
[7] = test system: Canis familiaris; assay: Diuretic activity in the dog (2 animals/dose) at (dose 1.56 mg/Kg), when administered perorally; assay type: functional, Canis lupus familiaris, Urine
In short: (§4)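 Trained male beagles, fasted 24 h with tap water ad libitum. Bladder emptied by catheter, then 20 mL/kg tap water by stomach tube, with 4 mL/kg water at each hourly catheterization up to 8 h. The first 2 h of urine served as control. Oral dosing came after the second catheterization, and 1–6 h urine was pooled. Na⁺ and K⁺ were measured by flame photometry, Cl⁻ argentometrically, in mequiv/kg.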

[8] = It is the ratio, measured as saluretic activity in the dog as concentration of Na+ in urinary excretion (dose 1.56 mg/Kg, perorally) to that of K; assay type: functional, Urine; in short: as §4
[9] = test system: Rattus norvegicus; assay: Saluretic activity on the basis of the 50 mg/kg perorally rat assay; Compound is found to be moderately active; assay type: functional, organism-based; design: dose 50 mg/kg; in short: as §1
[10] = It is the ratio, measured as saluretic activity in the dog as concentration of Cl- in urinary excretion (dose 1.56 mg/Kg, perorally) to that of (Na+)+(K+); assay type: functional, Urine; in short: as §4
[11] = test system: Canis familiaris; assay: Saluretic activity in the dog measured as concentration of K+ in urinary excretion (2 animals/dose) at (dose 1.56 mg/Kg, perorally); assay type: functional, Canis lupus familiaris, Urine; in short: as §3
[12] = organism: Rattus norvegicus; assay: Diuretic activity in the rats, determined by a modified Lipschitz test; assay type: functional, Urine
In short: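 Modified Lipschitz test: rats deprived of water 24 h, grouped in threes of similar weight in diuresis funnels. Oral dose of 50 mg/kg, suspended in 2% starch solution, by stomach tube.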

[13] = test system: Canis familiaris; assay: It is the ratio, measured as saluretic activity in the dog as concentration of Na+ in urinary excretion (dose mg/Kg, po) to that of K; assay type: functional, Canis lupus familiaris, Urine; in short: as §4
[14] = test system: Canis familiaris; assay: It is the ratio, measured as saluretic activity in the dog as concentration of Cl- in urinary excretion (dose mg/Kg, po) to that of (Na++K+); assay type: functional, Canis lupus familiaris, Urine; in short: as §4
[15] = test system: Canis familiaris; assay: Diuretic activity in the dog (2 animals/dose) at (dose 12.5 mg/Kg), when administered perorally; assay type: functional, Canis lupus familiaris, Urine; in short: as §4
[16] = test system: Canis familiaris; assay: Saluretic activity in the dog measured as concentration of K+ in urinary excretion (2 animals/dose) at (dose mg/Kg, po); assay type: functional, Canis lupus familiaris, Urine; in short: as §2
[17] = test system: Canis familiaris; assay: Salidiuretic activity on the basis of the 1.56 mg/Kg po dog assay; compound was highly active; assay type: functional, organism-based; conditions: Canis lupus familiaris; Urine
[18] = test system: Canis familiaris; assay: Saluretic activity in the dog measured as concentration of K+ in urinary excretion (2 animals/dose) at (dose 6.25 mg/Kg, po); assay type: functional, Canis lupus familiaris, Urine; in short: as §2
[19] = test system: Canis familiaris; assay: Saluretic activity in the dog measured as concentration of Na+ in urinary excretion (2 animals/dose) at (dose 0.1 mg/Kg, po); assay type: functional, Canis lupus familiaris, Urine; in short: as §2
[20] = test system: Canis familiaris; assay: Saluretic activity in the dog measured as concentration of Na+ in urinary excretion (2 animals/dose) at (dose 6.25 mg/Kg, po); assay type: functional, Canis lupus familiaris, Urine; in short: as §2
[21] = test system: Canis familiaris; assay: Diuretic activity in the dog (2 animals/dose) at (dose 6.25 mg/Kg), when administered perorally; assay type: functional, Canis lupus familiaris, Urine; in short: as §4
[22] = It is the ratio, measured as saluretic activity in the dog as concentration of Cl- in urinary excretion (dose 6.25 mg/Kg, po) to that of (Na++K+); assay type: functional, Urine; in short: as §4
[23] = test system: Rattus norvegicus; assay: Salidiuretic activity on the basis of the 50 mg/kg po rat assay; compound was highly active; assay type: functional, organism-based; design: dose 50 mg/kg; conditions: Urine
[24] = It is the ratio, measured as saluretic activity in the dog as concentration of Cl- in urinary excretion (dose 0.4 mg/Kg, po) to that of (Na++K+); assay type: functional, Urine; in short: as §4
[25] = test system: Canis familiaris; assay: It is the ratio, measured as saluretic activity in the dog as concentration of Na+ in urinary excretion (dose 1.56 mg/Kg, po) to that of K; assay type: functional, Canis lupus familiaris, Urine; in short: as §4
[26] = test system: Canis familiaris; assay: Saluretic activity in the dog measured as concentration of Na+ in urinary excretion (2 animals/dose) at (dose 0.4 mg/Kg, po); assay type: functional, Canis lupus familiaris, Urine; in short: as §2
[27] = test system: Canis familiaris; assay: Saluretic activity in the dog measured as concentration of K+ in urinary excretion (2 animals/dose) at (dose 0.4 mg/Kg, po); assay type: functional, Canis lupus familiaris, Urine; in short: as §3
[28] = It is the ratio, measured as saluretic activity in the dog as concentration of Na+ in urinary excretion (dose 6.25 mg/Kg, po) to that of K; assay type: functional, Urine; in short: as §4
[29] = It is the ratio, measured as saluretic activity in the dog as concentration of Cl- in urinary excretion (dose 1.56 mg/Kg, po) to that of (Na++K+); assay type: functional, Urine; in short: as §4
[30] = test system: Canis familiaris; assay: Saluretic activity in the dog measured as concentration of Cl - in urinary excretion (2 animals/dose) at (dose 0.4 mg/Kg, po); assay type: functional, Canis lupus familiaris, Urine; in short: as §3
[31] = test system: Canis familiaris; assay: Saluretic activity in the dog measured as concentration of Na+ in urinary excretion (2 animals/dose) at (dose 1.56 mg/Kg, po); assay type: functional, Canis lupus familiaris, Urine; in short: as §2
[32] = test system: Canis familiaris; assay: Diuretic activity in the dog (2 animals/dose) at (dose 0.1 mg/Kg), when administered perorally; assay type: functional, Canis lupus familiaris, Urine; in short: as §4
[33] = test system: Canis familiaris; assay: Diuretic activity in the dog (2 animals/dose) at (dose 0.4 mg/Kg), when administered perorally; assay type: functional, Canis lupus familiaris, Urine; in short: as §4
[34] = test system: Canis familiaris; assay: Saluretic activity in the dog measured as concentration of K+ in urinary excretion (2 animals/dose) at (dose 1.56 mg/Kg, po); assay type: functional, Canis lupus familiaris, Urine; in short: as §2
[35] = test system: Canis familiaris; assay: Saluretic activity in the dog measured as concentration of Cl - in urinary excretion (2 animals/dose) at (dose 6.25 mg/Kg, po); assay type: functional, Canis lupus familiaris, Urine; in short: as §3
[36] = test system: Canis familiaris; assay: Saluretic activity in the dog measured as concentration of K+ in urinary excretion (2 animals/dose) at (dose 0.1 mg/Kg, po); assay type: functional, Canis lupus familiaris, Urine; in short: as §3
[37] = It is the ratio, measured as saluretic activity in the dog as concentration of Na+ in urinary excretion (dose 0.1 mg/Kg, po) to that of K; assay type: functional, Urine; in short: as §4
[38] = It is the ratio, measured as saluretic activity in the dog as concentration of Cl- in urinary excretion (dose 0.1 mg/Kg, po) to that of (Na++K+); assay type: functional, Urine; in short: as §4
[39] = test system: Canis familiaris; assay: Saluretic activity in the dog measured as concentration of Cl - in urinary excretion (2 animals/dose) at (dose 1.56 mg/Kg, po); assay type: functional, Canis lupus familiaris, Urine; in short: as §3
[40] = It is the ratio, measured as saluretic activity in the dog as concentration of Na+ in urinary excretion (dose 0.4 mg/Kg, po) to that of K; assay type: functional, Urine; in short: as §4
[41] = test system: Canis familiaris; assay: Saluretic activity in the dog measured as concentration of Cl - in urinary excretion (2 animals/dose) at (dose 0.1 mg/Kg, po); assay type: functional, Canis lupus familiaris, Urine; in short: as §3

With `NCc1cccs1.NS(=O)(=O)c1cc(S(=O)(=O)O)c(NCc2cccs2)cc1Cl` the Saluretic activity [1] was 1.7 m equiv 5hr-1 kg-1, the Saluretic activity [2] was 2.33 m equiv 6hr-1 kg-1 and the Saldiuretic activity [3] was “Active”. It also gave a Saldiuretic activity [4] of 2.76 m equiv 6hr-1 kg-1, a Saluretic activity [5] of 2.7 m equiv 5hr-1 kg-1 and a Saluretic activity [6] of 3.3 m equiv 5hr-1 kg-1. For the same compound, the Diuretic activity [7] was 44.5 ml kg-1 6hr-1, the Ratio [8] was 4.2 and the Saldiuretic activity [9] was “Weak activity”. The Ratio [10] was 0.95, the Saluretic activity [11] was 0.55 m equiv 6hr-1 kg-1 and the Diuretic activity [12] was 1 mL/kg.
With `NS(=O)(=O)c1cc(S(=O)(=O)[O-])c(NCc2ccco2)cc1Nc1ccccc1.[Na+]` the Saluretic activity [1] was 0.7 m equiv 5hr-1 kg-1, the Saluretic activity [13] was 2.1 and 5 and the Saluretic activity [5] was 0.6 m equiv 5hr-1 kg-1. For the same compound, the Saluretic activity [6] was 1.1 m equiv 5hr-1 kg-1, the Saluretic activity [14] was 1 and 1.1 and the Diuretic activity [15] was 49.4 ml kg-1 6hr-1. The Saluretic activity [16] was 0.18 m equiv 6hr-1 kg-1 and 0.45 m equiv 6hr-1 kg-1, the Diuretic activity [7] was 32.3 ml kg-1 6hr-1 and the Diuretic activity [12] was 0.6 mL/kg.
For `NS(=O)(=O)c1cc(S(=O)(=O)[O-])c(NCc2ccco2)cc1S(=O)(=O)C1CCCCC1.[Na+]`, the Saldiuretic activity [17] was “Active”, the Saluretic activity [1] was 2.3 m equiv 5hr-1 kg-1 and the Saldiuretic activity [18] was 1.16 m equiv 6hr-1 kg-1. The Saluretic activity [19] was 1.95 m equiv 6hr-1 kg-1, the Saluretic activity [20] was 5.5 m equiv 6hr-1 kg-1 and the Diuretic activity [21] was 73.5 ml kg-1 6hr-1. The Ratio [22] was 1, the Saldiuretic activity [23] was “Active” and the Ratio [24] was 1. The Ratio [25] was 4.7, the Saluretic activity [26] was 3.71 m equiv 6hr-1 kg-1 and the Saluretic activity [27] was 0.82 m equiv 6hr-1 kg-1. It also gave a Saluretic activity [5] of 8.2 m equiv 5hr-1 kg-1, a Ratio [28] of 4.7 and a Ratio [29] of 0.95. The Saluretic activity [6] was 9.1 m equiv 5hr-1 kg-1, the Saldiuretic activity [30] was 4.43 m equiv 6hr-1 kg-1 and the Saluretic activity [31] was 5.38 m equiv 6hr-1 kg-1. The Diuretic activity [32] was 44.7 ml kg-1 6hr-1, the Diuretic activity [33] was 59 ml kg-1 6hr-1 and the Saldiuretic activity [34] was 1.14 m equiv 6hr-1 kg-1. The Saldiuretic activity [35] was 6.83 m equiv 6hr-1 kg-1, the Saldiuretic activity [36] was 0.53 m equiv 6hr-1 kg-1 and the Diuretic activity [7] was 66.7 ml kg-1 6hr-1. For the same compound, the Ratio [37] was 3.7, the Ratio [38] was 1 and the Saldiuretic activity [39] was 6.15 m equiv 6hr-1 kg-1. It also gave a Diuretic activity [12] of 2.8 mL/kg, a Ratio [40] of 4.5 and a Saldiuretic activity [41] of 2.49 m equiv 6hr-1 kg-1.
